Consider 13 compounds from PubChem BioAssay.

Each structure is given as a SMILES string. Activity calls are given as the source filed them.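 The calls were made as follows, unless noted: active = Her2 level under about 52% in both replicate screens, with viability over 70% of control (limit read from the data); inconclusive = Her2 under the limit in one screen only, or viability under 70%; inactive = Her2 level above the set limit.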

A short description of assay [1]: reducers of endogenous Her2 protein level, primary screen, SKBR3 breast tumor cells, AlphaScreen, ATP viability (AID 461).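 As to Her2 level: lower value means less Her2 protein in the cells.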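 As to viability: percent of carrier control wells set as 100% viability.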 The conditions noted are these: 18-24 h, measured here: SKBR3 viability, ATP luminescence, at 10 µM.
The target of assay [2] is Receptor tyrosine-protein kinase erbB-2 (Homo sapiens) (UniProt P04626). Described as above. Particulars: 18-24 h, at 10 µM, stronger effect = lower value.
A short description of assay [3]: SK-BR-3 cell growth inhibitors, pilot screen, 24 h, human (AID 572;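 active = viability at or below 10% of carrier control in both of two separate runs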;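 also: compound exposure lasted between 18 and 24 h rather than exactly 24 h; 100% = carrier-treated control wells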). Particulars: SK-BR-3 viability, CellTiter-Glo luminescence, at 10 µM, stronger effect = lower value. A general note: ATP-based viability assays read luminescence as a measure of living cells.
A short description of assay [4]: HUVEC growth inhibition – cell-based, human, primary screen (AID 575;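 active = viability at or below 30% in both replicate assays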;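 also: 100% = median of untreated cell wells with 0.1% DMSO on each plate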). The conditions noted are these: HUVEC proliferation, CellTiter-Glo luminescence, 72 h; at 10 µM; stronger effect = lower value. The method in brief: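 Test system: HUVEC primary cells. Quantity: 1250 endothelial cells in each well. Dosing: single-point 10 µM, DMSO 0.1% final. Incubation: 72 h treatment at 37 °C. Measured by: CTG luminescence. Control set: DMSO cell controls and MePR drug controls. Plate: collagen-coated 384-well format.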

A short description of assay [5]: growth inhibitors of H69AR lung tumor, primary screen, human, duplicate replicates (AID 580;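 active = viability at or under a set limit in both replicates, limit being median viability minus 3 SD, cut at about 48% in these data, passing the limit was not always enough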;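 also: 100% = mean luminescence of untreated wells and 0% = no signal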). Particulars: H69AR lung tumor cells viability, ATP luminescence, 72 h; at 10 µM; stronger effect = lower value.
A short description of assay [6]: reversal of MRP1-mediated doxorubicin resistance, pilot screen, H69AR cells, doxorubicin co-treatment (AID 601;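 active = viability loss from added drug above about 55%, and viability with drug at most 40%, in both replicates, limit read from the data, passing the limit was not always enough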). The conditions noted are these: CellTiter-Glo, 72 h, at 10 µM; for differential viability (reversal): stronger effect = higher value.
Assay [7] can be described thus: 384-well plate pilot, post-Golgi transport modulator project, inhibition of yeast transport mutant growth (AID 636; in the data active = inhibition above about 31%). The conditions noted are these: absorbance 615 nm, about 18 h, stronger effect = higher value.
Assay [8] in a line: growth suppression of yeast trafficking mutant, preliminary HTS, modulators of trafficking downstream of Golgi apparatus project, 1536-format plate, OD 615 nm (AID 637; in the data active = inhibition above about 30%). The conditions noted are these: yeast transport mutant growth, absorbance 615 nm, 18 h; stronger effect = higher value.
Setting [9] is: H69AR cells + 2 uM doxorubicin, measured here: viability with 2 uM doxorubicin, stronger effect = lower value.
[10] abbreviates: H69AR cells, compound alone cytotoxicity.

Receptor tyrosine-protein kinase erbB-2 (Homo sapiens), sequence (P04626 whole entry, looked up): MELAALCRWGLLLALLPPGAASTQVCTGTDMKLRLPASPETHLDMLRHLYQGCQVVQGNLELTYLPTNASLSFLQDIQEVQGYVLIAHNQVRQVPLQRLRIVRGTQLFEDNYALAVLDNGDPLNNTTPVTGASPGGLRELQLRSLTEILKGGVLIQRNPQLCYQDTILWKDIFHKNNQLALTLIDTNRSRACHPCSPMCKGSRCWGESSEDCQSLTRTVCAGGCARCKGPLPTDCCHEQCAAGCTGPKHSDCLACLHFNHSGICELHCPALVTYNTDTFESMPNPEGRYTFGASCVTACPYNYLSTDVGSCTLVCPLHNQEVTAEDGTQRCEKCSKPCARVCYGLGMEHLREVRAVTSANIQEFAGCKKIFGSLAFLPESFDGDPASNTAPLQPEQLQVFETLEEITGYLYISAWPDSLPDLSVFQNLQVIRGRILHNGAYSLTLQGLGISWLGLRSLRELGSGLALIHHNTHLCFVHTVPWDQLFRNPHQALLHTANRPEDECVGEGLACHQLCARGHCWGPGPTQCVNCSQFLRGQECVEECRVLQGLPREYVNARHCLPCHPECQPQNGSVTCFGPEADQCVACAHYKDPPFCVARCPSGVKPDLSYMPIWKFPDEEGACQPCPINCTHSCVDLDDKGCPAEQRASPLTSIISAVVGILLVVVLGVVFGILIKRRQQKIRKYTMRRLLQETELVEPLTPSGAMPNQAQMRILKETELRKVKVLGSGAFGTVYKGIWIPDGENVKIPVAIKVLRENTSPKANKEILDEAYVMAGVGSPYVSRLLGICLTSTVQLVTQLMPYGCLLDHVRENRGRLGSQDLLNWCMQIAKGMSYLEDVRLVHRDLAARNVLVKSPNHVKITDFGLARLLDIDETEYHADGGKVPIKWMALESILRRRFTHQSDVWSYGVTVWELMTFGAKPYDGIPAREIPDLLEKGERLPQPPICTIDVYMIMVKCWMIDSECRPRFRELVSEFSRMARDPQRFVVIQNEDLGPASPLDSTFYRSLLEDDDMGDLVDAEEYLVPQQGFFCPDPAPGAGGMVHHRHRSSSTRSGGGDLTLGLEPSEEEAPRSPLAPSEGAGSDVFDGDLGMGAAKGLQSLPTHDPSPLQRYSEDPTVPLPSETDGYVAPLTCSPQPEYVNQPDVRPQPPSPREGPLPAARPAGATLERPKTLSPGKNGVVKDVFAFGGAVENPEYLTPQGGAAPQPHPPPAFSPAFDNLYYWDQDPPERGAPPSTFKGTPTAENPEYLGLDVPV

Usually viability stands for a read-out of living cells in per cent, often relative to untreated cells. A word on the inhibition: it is the drop in the measured response relative to a control, in per cent. Consider `Cc1cc(NC(=O)c2ccc3c(c2)C(=O)N(Cc2cccnc2)C3=O)no1`, for which the viability in assay [1] was 96.5%; in assay [3], 96.5% (inactive); in assay [4], 106% (inactive); in assay [5], 102% (inactive); in assay [6] (setting [9]), 102%; in assay [6] (setting [10]) it was 102%. In addition, the Her2 level in assay [2] was 110% (inactive). Also, the differential viability (reversal) in assay [6] (H69AR cells + 2 uM doxorubicin) is 0.045% (inactive). For the same compound, the inhibition in assay [7] is -1.07% (inactive); in assay [8], 12.5% (inactive).

On to `CCN(CC)S(=O)(=O)c1ccc(NC(=O)CN(c2cccc(F)c2)S(C)(=O)=O)cc1`, for which the viability is 96% in assay [1]; 96% (inactive) in assay [3]; 88.7% (inactive) in assay [4]; 92.5% (inactive) in assay [5]; 96.3% in assay [6] (setting [9]); 92.5% in assay [6] (setting [10]). The Her2 level in assay [2] was 84.5% (inactive). In addition, the differential viability (reversal) in assay [6] (H69AR cells + 2 uM doxorubicin) was -3.88% (inactive). The inhibition was -4.29% (inactive) in assay [7] and -0.33% (inactive) in assay [8].

For the compound `O=C(CCS(=O)(=O)c1cccc2nonc12)Nc1cccc2c1CCCC2`, the viability in assay [1] was 94.5%; in assay [3], 94.5% (inactive); in assay [4] it was 103% (inactive); in assay [5] it was 95.5% (inactive); in assay [6] (setting [9]), 83.5%; in assay [6] (setting [10]), 95.5%. The Her2 level in assay [2] is 114% (inactive). Besides, the differential viability (reversal) in assay [6] (H69AR cells + 2 uM doxorubicin) was 12% (inactive). Also, the inhibition in assay [7] is -6.44% (inactive); in assay [8], -3.65% (inactive).

Regarding `COc1ccc(C(=O)N2CCSC2=S)cc1OC`, the viability in assay [1] was 97.5%; in assay [3], 97.5% (inactive); in assay [4], 89.4% (inactive); in assay [5], 82.1% (inactive); in assay [6] (setting [9]), 93.6%; in assay [6] (setting [10]), 82.1%. Besides, the Her2 level in assay [2] is 96% (inactive). Further, the differential viability (reversal) in assay [6] (H69AR cells + 2 uM doxorubicin) is -11.5% (inactive). Moreover, the inhibition in assay [7] was -2.21% (inactive); in assay [8], -1.67% (inactive).

On to `O=C(NCCCNC1CCCCC1)c1ccc(/C=N/O)nc1`, for which the viability was 84% in assay [1]; 84% (inactive) in assay [3]; 92.4% (inactive) in assay [4]; 103% (inactive) in assay [5]; 98.6% in assay [6] (setting [9]); 103% in assay [6] (setting [10]). For the same compound, in assay [2], the Her2 level was 96% (inactive). For the same compound, in assay [6] (H69AR cells + 2 uM doxorubicin), the differential viability (reversal) is 4.55% (inactive). Further, the values for the inhibition in assay [7] and in assay [8] were -0.91% (inactive) and -5.71% (inactive), respectively.

Turning to `Cn1c(SCC(=O)N2CCOCC2)nnc1-c1cccc(NC(=O)c2ccccc2F)c1`, the viability is 102% in assay [1]; 102% (inactive) in assay [3]; 94% (inactive) in assay [4]; 91.5% (inactive) in assay [5]; 80.1% in assay [6] (setting [9]); 91.5% in assay [6] (setting [10]). Besides, the Her2 level in assay [2] is 82.5% (inactive). In addition, the differential viability (reversal) in assay [6] (H69AR cells + 2 uM doxorubicin) was 11.4% (inactive). Moreover, the inhibition in assay [7] is -0.92% (inactive); in assay [8], 3.06% (inactive).

`Cc1ccc(O)c(NC(=O)COc2cc(C)ccc2C)c1`: the viability in assay [1] is 93.5%; in assay [3] it was 93.5% (inactive); in assay [4] it was 77.7% (inactive); in assay [5] it was 89.4% (inactive); in assay [6] (setting [9]), 84%; in assay [6] (setting [10]), 89.4%. The Her2 level in assay [2] was 89.5% (inactive). Also, the differential viability (reversal) in assay [6] (H69AR cells + 2 uM doxorubicin) was 5.4% (inactive). For the same compound, the inhibition in assay [7] is -1.97% (inactive); in assay [8], -10.3% (inactive).

For the compound `Cc1c(C(=O)O)oc2ccc(S(=O)(=O)NCc3ccccc3)cc12`, the viability was 105% in assay [1]; 105% (inactive) in assay [3]; 113% (inactive) in assay [4]; 106% (inactive) in assay [5]; 105% in assay [6] (setting [9]); 106% in assay [6] (setting [10]). Moreover, the Her2 level in assay [2] was 113% (inactive). The differential viability (reversal) in assay [6] (H69AR cells + 2 uM doxorubicin) was 0.815% (inactive). In addition, the inhibition is -3.42% (inactive) in assay [7] and -6.51% (inactive) in assay [8].

With `CC1CCN(C(=O)CCNS(=O)(=O)c2ccccc2)CC1`, the viability in assay [1] was 110%; in assay [3], 110% (inactive); in assay [4] it was 96.7% (inactive); in assay [5], 92.8% (inactive); in assay [6] (setting [9]) it was 92%; in assay [6] (setting [10]) it was 92.8%. In assay [2], the Her2 level was 118% (inactive). Also, in assay [6] (H69AR cells + 2 uM doxorubicin), the differential viability (reversal) is 0.83% (inactive). The inhibition was -3.9% (inactive) in assay [7] and -2.06% (inactive) in assay [8].

As for `CCCc1nnc2n1N=C(c1ccc(OC)c(OC)c1)CS2`, the viability in assay [1] is 85%; in assay [3] it was 85% (inactive); in assay [4] it was 68.7% (inactive); in assay [5], 69.9% (inactive); in assay [6] (setting [9]), 66.8%; in assay [6] (setting [10]) it was 69.9%. For the same compound, the Her2 level in assay [2] was 80% (inactive). Further, the differential viability (reversal) in assay [6] (H69AR cells + 2 uM doxorubicin) was 3.1% (inactive). The results for the inhibition in assay [7] and in assay [8] were -5.33% (inactive) and 2.62% (inactive), respectively.

On to `O=c1c2cc(N3CCOCC3)ccc2[nH]c(=S)n1CCCN1CCCCC1`, for which the viability in assay [1] is 83.5%; in assay [3], 83.5% (inactive); in assay [4], 84.9% (inactive); in assay [5] it was 95.9% (inactive); in assay [6] (setting [9]), 91.2%; in assay [6] (setting [10]), 95.9%. The Her2 level in assay [2] was 93.5% (inactive). Moreover, the differential viability (reversal) in assay [6] (H69AR cells + 2 uM doxorubicin) is 4.74% (inactive). In addition, the figures for the inhibition in assay [7] and in assay [8] were -4.59% (inactive) and -8.36% (inactive), respectively.

As for `Cc1cc2c(c(=O)n1CCc1ccccc1)C(C(C)C)C(C#N)=C(N)O2` (stereo not given), the viability in assay [1] was 95%; in assay [3], 95% (inactive); in assay [4], 93.9% (inactive); in assay [5], 83.5% (inactive); in assay [6] (setting [9]), 92.8%; in assay [6] (setting [10]), 83.5%. In addition, in assay [2], the Her2 level was 87% (inactive). The differential viability (reversal) in assay [6] (H69AR cells + 2 uM doxorubicin) was -9.34% (inactive). Also, the results for the inhibition in assay [7] and in assay [8] were -4.87% (inactive) and 2.79% (inactive), respectively.

On to `COc1ccc(CCNC(=O)c2cnc3scc(C)n3c2=O)cc1OC`, for which the viability in assay [1] was 78%; in assay [3] it was 78% (inactive); in assay [4] it was 90.4% (inactive); in assay [5], 94.8% (inactive); in assay [6] (setting [9]) it was 92.9%; in assay [6] (setting [10]), 94.8%. Also, in assay [2], the Her2 level was 89% (inactive). Further, the differential viability (reversal) in assay [6] (H69AR cells + 2 uM doxorubicin) is 1.87% (inactive). Also, the inhibition in assay [7] was -6.27% (inactive); in assay [8] it was 2% (inactive).
